Hits are enriched below; roughly 2.3% of the tested compounds scored in any of these assays.
PAD4 FP inh – inhibitors of human PAD4; Q9UM07; recombinant PAD4, RCA probe fluorescence polarization; inhibition, % at 6.36 µM; actives 0.41% (n = 330,000); AID 485272;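 active = percent inhibition above a cutoff equal to the mean of all tested compounds plus 3 SD, cut at about 15% in these data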
Fam108B inh – blocks mouse Fam108B hydrolase in RBBP9 counter-screen; recombinant Fam108B, FP-Rh probe fluorescence polarization; inhibition, % at 9.51 µM; actives 0.33% (n = 300,000);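 active = inhibition above the screen mean inhibition plus 3 SD, computed separately per campaign, cut at about 18% in these data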;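 note: inhibitors lower polarization as less probe binds the enzyme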
PME-1 inh – PME-1 (human) inhibition; recombinant PME-1, FP-Rh probe fluorescence polarization; inhibition, % at 5.9 µM; Q9Y570; actives 0.53% (n = 320,000);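 active = inhibition above the campaign mean of all compounds plus 3 SD, cut at about 26% in these data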;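 note: competitive labeling of PME-1 active site by serine hydrolase directed probe; inhibitors block probe labeling so polarization falls and inhibition rises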
RBBP9 inhibitor – human RBBP9 hydrolase inhibition. recombinant RBBP9, FP-Rh probe fluorescence polarization. inhibition, % at 7.94 µM. actives 0.2% (n = 220,000);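 active = inhibition above the campaign mean of all tested compounds plus 3 SD, cut at about 14% in these data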
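Measured by – fluorescence polarization · Test system – RBBP9 protein · Input – 2.5 µM RBBP9 dispensing solution, before mixing · Measure – percent inhibition from mP, scaled between DMSO and no-protein wells · Benchmarks – DMSO-treated enzyme wells and wells lacking RBBP9 · Times – preincubation 30 min plus labeling 45 min at 25 °C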
GSTO1 counter – blocks human GSTO1 in RBBP9 counter-screen | P78417 | recombinant GSTO1, activity-based probe fluorescence polarization | inhibition, % at 5.96 µM | actives 1.1% (n = 300,000) | AID 1974;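 active = inhibition above the campaign mean inhibition plus 3 SD, cut at about 35% in these data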
Target sequence (P78417 whole entry, looked up): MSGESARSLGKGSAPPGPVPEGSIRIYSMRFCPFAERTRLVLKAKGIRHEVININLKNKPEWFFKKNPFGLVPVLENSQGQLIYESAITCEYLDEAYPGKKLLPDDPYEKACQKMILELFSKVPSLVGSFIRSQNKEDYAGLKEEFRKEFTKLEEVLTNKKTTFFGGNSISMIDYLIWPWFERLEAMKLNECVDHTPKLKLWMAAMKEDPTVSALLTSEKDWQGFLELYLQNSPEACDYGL
PRMT1 FP inh – PRMT1 (human) inhibition, primary screen | recombinant PRMT1, activity-based probe fluorescence polarization | inhibition, % at 2.79 µM | actives 1.3% (n = 370,000);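 active = inhibition above about 21% made by adding two undisclosed values, limit read from the data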
Target sequence (Q99873 whole entry, looked up): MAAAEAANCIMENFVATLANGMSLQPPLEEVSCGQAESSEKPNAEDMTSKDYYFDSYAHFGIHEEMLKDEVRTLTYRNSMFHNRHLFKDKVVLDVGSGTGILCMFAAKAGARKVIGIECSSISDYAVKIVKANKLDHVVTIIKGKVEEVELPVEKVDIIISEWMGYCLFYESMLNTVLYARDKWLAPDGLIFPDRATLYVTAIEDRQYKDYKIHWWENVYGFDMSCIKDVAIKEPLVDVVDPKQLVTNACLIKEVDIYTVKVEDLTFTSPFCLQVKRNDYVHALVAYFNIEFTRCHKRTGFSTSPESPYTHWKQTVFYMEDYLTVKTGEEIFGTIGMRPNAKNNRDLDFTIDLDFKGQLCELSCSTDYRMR
Fam108b inh conf – Fam108b (mouse) hydrolase inhibition, confirmation assay | shares compounds with Fam108B inh | AID 1978 | inhibition, % at 9.51 µM | actives 44% (n = 930) | recombinant Fam108b, FP-Rh probe fluorescence polarization;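 active = inhibition above a limit from the primary screen, the mean over all compounds plus 3 SD, cut at about 19% in these data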;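 note: inhibitors free the probe so polarization falls as inhibition rises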
Fam108b inh – inhibits mouse Fam108b in gel-based ABPP | shares compounds with Fam108B inh | recombinant Fam108b, fluorophosphonate probe | inhibition, % at 20 µM | actives 44% (n = 260) | AID 588649; in the data active = inhibition above about 40%
GSTO1 inh conf – confirmation of human GSTO1 inhibitors; actives 54% (n = 2,400); inhibition, % at 5.96 µM; shares compounds with GSTO1 counter; recombinant GSTO1, probe fluorescence polarization;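 active = inhibition above the primary screen's cutoff, its mean inhibition plus 3 SD, cut at about 35% in these data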;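 note: loss of polarization as inhibitors block binding of rhodamine sulfonate ester activity probe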
GSTO1 recomb ABPP – blocks recombinant human glutathione S-transferase omega 1 | shares compounds with GSTO1 counter | recombinant GSTO1, gel ABPP SE-Rh probe fluorescence | inhibition, % at 1 µM | actives 30% (n = 130);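 active = inhibition of the enzyme GSTO1 above about 75%, limit read from the data; inactive = inhibition below that limit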
PAD4 FP conf – PAD4 (human) inhibition, confirmed. shares compounds with PAD4 FP inh. recombinant PAD4, RCA probe fluorescence polarization. inhibition, % at 6.36 µM. actives 28% (n = 1,200);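 active = mean inhibition across replicates above the hit cutoff set by the earlier primary screen, cut at about 15% in these data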;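 note: inhibitors block active-site labeling by the probe so polarization falls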
PRMT1 inh conf – PRMT1 (human) inhibition, FP confirmation; shares compounds with PRMT1 FP inh; recombinant His-PRMT1, activity-based probe fluorescence polarization; inhibition, % at 2.79 µM; actives 42% (n = 3,300);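 active = mean inhibition across replicates above the hit cutoff derived for the earlier primary screen, cut at about 22% in these data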
Of the large screens only hits and unclear results are named; the others gave an inactive call (follow-up assays come after a bar, where shown); ! = not active in a repeat.

CCC(C)NC(=O)c1c(N)n(CC2CCCO2)c2nc3ccccc3nc12 (configuration not stated)	GSTO1 counter 38.4 | GSTO1 inh conf 57.8
CN1CCc2cc(O)cc3c2[C@H]1Cc1ccc(O)c(O)c1-3	GSTO1 counter 99.0, PRMT1 FP inh 79.4 (no result: RBBP9 inhibitor) | GSTO1 inh conf inactive
O=C(c1ccc(-c2ccccc2)c(F)c1)C1CCCN(CCO)C1 (configuration not stated)	none
Cc1ccc(CN2C(=O)NC(=O)C3(Cc4c(nc5ccccn5c4=O)N4CCCCCC43)C2=O)cc1 (configuration not stated)	GSTO1 counter 36
O=CC(Br)P(=O)(N1CCOCC1)N1CCOCC1 (configuration not stated)	PRMT1 FP inh 26.5 | PRMT1 inh conf 30.6
N#Cc1c(/N=C/C2C(=O)NC(=S)NC2=O)sc2c1CCCC2	PRMT1 FP inh 25.5 | PRMT1 inh conf inactive
Nc1ccc2nonc2c1[N+](=O)[O-]	PRMT1 FP inh 92.3 | PRMT1 inh conf 78.5
N#CC1c2ccccc2-n2nncc2CN1C(=O)c1ccccc1F (configuration not stated)	none (no result: PAD4 FP inh, Fam108B inh, PME-1 inh, RBBP9 inhibitor, GSTO1 counter)
O=P(Oc1ccccc1)(Oc1ccccc1)C(Nc1ccccc1)c1ccccc1 (configuration not stated)	none
CCC[C@H](N[C@@H](CCC)[C@H](O)c1ccccc1)[C@H](O)c1ccccc1	none (no result: RBBP9 inhibitor)
O=[N+]([O-])c1ccc(NCc2ccccc2)c2nonc12	Fam108B inh 20.9, PME-1 inh 56.2, PRMT1 FP inh 167.6 | Fam108b inh conf 38.4 | Fam108b inh inactive | PRMT1 inh conf 158.7
C[n+]1c(-c2ccccc2)c2cc(N)ccc2c2ccc(N)cc21	PAD4 FP inh 81.2, Fam108B inh 104.3, PME-1 inh 115.8, GSTO1 counter 104.2, PRMT1 FP inh 66.0 (no result: RBBP9 inhibitor) | Fam108b inh conf 70.4 | Fam108b inh 40.0 | GSTO1 inh conf 89.6 | PAD4 FP conf 74.1
CCCCn1c(C)c(C(=O)OCC)c2c(CN3CCCC3)c(O)ccc21	Fam108B inh 46, PME-1 inh 27 (no result: RBBP9 inhibitor) | Fam108b inh conf inactive
N/C(=N\N=C/c1ccc(-c2ccc(O)c(C(=O)O)c2)o1)N[N+](=O)[O-]	Fam108B inh 18.6, GSTO1 counter 40.0, PRMT1 FP inh 32.9 | Fam108b inh conf 23.8 | GSTO1 inh conf 57.3
CCOCN(C(=O)CCl)c1c(C)cccc1CC	GSTO1 counter 83.4 (no result: RBBP9 inhibitor) | GSTO1 inh conf 92.3 | GSTO1 recomb ABPP inactive
Cc1ccc(/C=C2/C(=O)NC(=O)N(C)C2=O)cc1	none
COc1ccc(-c2[nH]ncc2CNC(C)Cc2cccc(C)n2)cc1F (configuration not stated)	none
c1ccc(-c2[nH]c(-c3ccccc3)[n+](CC3CO3)c2-c2ccccc2)cc1 (configuration not stated)	GSTO1 counter 84.3 | GSTO1 inh conf 84.4 | GSTO1 recomb ABPP inactive
CCN1C(=O)NC(=O)/C(=C\c2cn(CC(=O)O)c3ccccc23)C1=O	none (no result: RBBP9 inhibitor, PRMT1 FP inh)
CN(C)c1cc(N)c2c(n1)CCC2 (tested in a mixture with another compound)	none
CC(C)CCNC(=O)c1c(N)n(CC2CCCO2)c2nc3ccccc3nc12 (configuration not stated)	GSTO1 counter 54.3 | GSTO1 inh conf 57.1
O=P(C(Cl)Cl)(N1CCOCC1)N1CCOCC1	none (no result: RBBP9 inhibitor)
COc1ccc(N2C(=O)NC(=O)/C(=C\c3ccccc3[N+](=O)[O-])C2=O)cc1	none
CCCCn1c(N)c(C(=O)NCCN2CCOCC2)c2nc3ccccc3nc21	none
C=CCn1c(O)c(C(=O)CCCCCC)c(=O)[nH]c1=O	none
CCCC(=O)c1cc(CP(=O)(OCC)OCC)oc1C	none
CCN(CC)P(=S)(c1c(C)nc2ccccn12)c1c(C)nc2ccccn12	PRMT1 FP inh 24
O=c1[nH]c(O)c(N=Nc2ccc(S(=O)(=O)N3CCOCC3)cc2)c(=O)[nH]1	GSTO1 counter 37.9 | GSTO1 inh conf 46.1
NN=C1C(Cl)=C(Cl)C(Cl)=C1Cl	PRMT1 FP inh 25.5 (no result: PAD4 FP inh, Fam108B inh, PME-1 inh, RBBP9 inhibitor, GSTO1 counter) | PRMT1 inh conf inactive
COc1ccc(OC)c(N2C(=O)NC(=O)/C(=C\c3ccc([N+](=O)[O-])s3)C2=O)c1	Fam108B inh 44.2, GSTO1 counter 39.8, PRMT1 FP inh 27.7 | Fam108b inh conf inactive | GSTO1 inh conf inactive
Nc1c(C(=O)NCCN2CCOCC2)c2nc3ccccc3nc2n1Cc1ccccc1	none
O=C1C2CC=CCC2C(=O)N1SC(Cl)(Cl)Cl (configuration not stated)	PRMT1 FP inh 75.1 (no result: PAD4 FP inh, Fam108B inh, PME-1 inh, RBBP9 inhibitor, GSTO1 counter) | PRMT1 inh conf 86.6
CCc1cccc(CC)c1N(COC)C(=O)CCl	none (no result: PAD4 FP inh, Fam108B inh, PME-1 inh, RBBP9 inhibitor, GSTO1 counter)
COP(=O)(OC)C(NS(=O)(=O)c1ccccc1)C(Cl)(Cl)Cl (configuration not stated)	none
N#CSCC(=O)N1c2ccccc2CCc2ccccc21	PRMT1 FP inh 57.7 | PRMT1 inh conf 49.8
CN1CCC(=O)N(CCN=[N+]=[N-])CC1	none (no result: RBBP9 inhibitor)
Cc1ccc2c(c1)CC1(CN2C)C(=O)NC(=O)N(c2cccc(C)c2C)C1=O (configuration not stated)	none
O=C1NC(=O)N(c2ccccc2)C(=O)/C1=C\c1ccc([N+](=O)[O-])s1	Fam108B inh 19.1 | Fam108b inh conf inactive
CCOC(=O)C1(CCCc2ccccc2)CCN(C2CCCC2)CC1	none
S=P(NCCSCc1ccccc1)(N1CC1)N1CC1	PRMT1 FP inh 29.4 (no result: PAD4 FP inh, Fam108B inh, PME-1 inh, RBBP9 inhibitor, GSTO1 counter) | PRMT1 inh conf inactive

Compound activity (PubChem BioAssay)
